# Screening results (PubChem)
# The list is not random: actives were taken first. Their share in the collection is about 2.4%.
# PREPL inhibitor: PREPL enzyme inhibitors, primary screen, biochemical, fluorescence polarization | Prolyl endopeptidase-like (Homo sapiens), Q4J6C6 | recombinant PREPL, fluorescence polarization activity-based probe | inhibition, % at 5.96 µM | 0.68% of 320,000 active | AID 2751, 2010; in the data active means inhibition above about 43%;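 further: 0% = enzyme with DMSO and 100% = wells lacking enzyme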
# CSN inh: inhibitors of CSN-mediated cullin deneddylation, primary screen, biochemical, fluorescence polarization, uHTS | COP9 signalosome complex subunit 5 (Homo sapiens), Q92905 | Purified CSN, SCF-Nedd8-OG deneddylation | inhibition, % at 12.5 µM | 0.38% of 360,000 active | AID 651999, 2013;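 active means pattern-corrected inhibition above about 35%, with an unprinted fluorescence ratio check between 0.5 and 1.5, limit read from the data, passing the limit was not always enough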;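 further: 0% = enzyme with substrate and 100% = substrate without enzyme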
# Target sequence (Q92905 whole entry, looked up, one chain of several): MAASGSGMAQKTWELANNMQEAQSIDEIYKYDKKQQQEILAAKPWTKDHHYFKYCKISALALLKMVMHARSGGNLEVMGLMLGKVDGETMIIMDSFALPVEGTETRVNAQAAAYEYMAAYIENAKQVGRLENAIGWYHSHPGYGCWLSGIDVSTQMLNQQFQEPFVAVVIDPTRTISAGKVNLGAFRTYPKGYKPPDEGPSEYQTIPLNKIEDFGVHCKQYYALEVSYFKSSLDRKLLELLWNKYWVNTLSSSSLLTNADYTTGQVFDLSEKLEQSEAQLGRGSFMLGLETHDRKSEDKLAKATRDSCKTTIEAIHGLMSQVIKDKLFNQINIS
#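 assay system = purified human Csn5 enzyme expressed in HEK293T cells | amount = 0.24 nM enzyme | buffer or medium = Tris/NaCl/DTT buffer, pH 7.5 | reagent = 10 nM SCFSkp2-Nedd8OG | compound = one concentration, 12.5 µM, 0.25% DMSO | times = 90 min reaction at room temperature | signal = FP | read-out basis = % inhibition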
# Neddylation inh: inhibitors of cullin neddylation, primary screen, biochemical, TR-FRET, uHTS, NAE and Ubc12. inhibition, % at 25 µM. NEDD8-conjugating enzyme Ubc12 (Homo sapiens) + NEDD8-activating enzyme E1 regulatory …. AID 651699, 2012. 0.58% of 360,000 active; in the data active means inhibition above about 36%
# TbMetRS inhib: T. brucei MetRS inhibitors, primary screen, biochemical, luminescence | inhibition, % at 11.9 µM | purified T. brucei MetRS, ATP depletion, Kinase-Glo luminescence | methionyl-tRNA synthetase (Trypanosoma brucei brucei) | 0.4% of 360,000 active;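 active means inhibition above a per-plate cutoff of the control wells' mean inhibition plus 3 SD, cut at about 5.5% in these data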;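 further: 0% = DMSO wells median and 100% = median of wells with control inhibitor compound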
#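 technique = Kinase-Glo luminescence, ATP depletion format | system = purified MetRS (methionyl-tRNA synthetase) enzyme from Trypanosoma brucei | timing = 15 min preincubation, 2 h reaction, all 25 °C | evaluation = percent inhibition versus plate control medians | dosing = single dose, 11.9 µM final nominal, 0.9% final DMSO | also added = substrates ATP, L-methionine and bulk Escherichia coli tRNA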
# HNF4A DNA FP: change in binding of human HNF4A to DNA, primary screen, biochemical, fluorescence polarization, FITC-DNA; Hepatocyte nuclear factor 4-alpha (Homo sapiens), P41235; AID 1224865, 2016; 0.3% of 360,000 active; 1 h; activity change, % at 10 µM; in the data active means activity change above about 30%, passing the limit was not always enough
# Rpn11 block: Rpn11 (PSMD14) deubiquitinase inhibitors, primary screen, biochemical, fluorescence polarization, uHTS; 26S proteasome non-ATPase regulatory subunit 14 (Homo sapiens), O00487; human 26S proteasome, Ub4-pepOG fluorescence polarization; 20S core pre-blocked with epoxomicin; 0.59% of 360,000 active; inhibition, % at 20 µM; AID 588493, 2011;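 active means inhibition at 20 µM, scaled to each plate's controls, above about 33%, limit read from the data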
# Rpn11 inh conf: Rpn11 (PSMD14) deubiquitinase inhibitors, confirmation, biochemical, fluorescence polarization, single concentration | shares compounds with Rpn11 block | purified human 26S proteasome, Ub4-pepOG fluorescence polarization; proteasome pretreated with epoxomicin | inhibition, % at 20 µM | 29% of 1,900 active
# MMP-2 counter: MMP-2 enzyme inhibition, confirmation, counter-screen for RPN11 inhibitor project, biochemical, fluorescence, single concentration; recombinant MMP-2, FRET peptide cleavage fluorescence; 4% of 1,900 active; shares compounds with Rpn11 block; inhibition, % at 20 µM;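 further: human MMP-2 activated beforehand with APMA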
# Thrombin inh: bovine thrombin protease inhibition, confirmation, counter-screen for Rpn11 inhibitor project, biochemical, fluorescence polarization, single concentration | inhibition, % at 20 µM | 13% of 1,900 active | bovine thrombin cleavage of Ub4-pepOG | shares compounds with Rpn11 block;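 active means mean inhibition at least 40% at 20 µM, or signal 3 deviations below plate average, so some actives read negative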;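 further: plate controls were thrombin with DMSO for no effect and buffer wells lacking thrombin for full effect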
# * = called active by the depositor; x = not tested or not shown. Unless noted, no stated cut-off is given here; in the data, active means inhibition above about 40%; inactive means the rest.
SMILES,PREPL inhibitor,CSN inh,Neddylation inh,TbMetRS inhib,HNF4A DNA FP,Rpn11 block,Rpn11 inh conf,MMP-2 counter,Thrombin inh
CN1CCN(C(=O)/C(=C/c2ccc(N(C)C)cc2)NC(=O)c2ccccc2)CC1,16,24,-3,-1,-1,49*,17,-7,5
CCc1cc(=O)oc2c(C)c(OCC(=O)NC3CC(C)(C)NC(C)(C)C3)ccc12,41,-5,x,0,-1,-15,x,x,x
Cc1ccc(C(=O)CSc2cc(C)[nH]c(=O)n2)cc1,8,10,-6,0,17,60*,49*,16,24
Oc1cc(Nc2cccnc2)cc2cccnc12,29,-2,15,0,-2,-20,x,x,x
Brc1ccc(C2=Nn3c(nnc3-c3cccnc3)SC2)s1,2,94*,-127,0,-1,67*,1,-36,-9
CC[C@@H]1CCC[C@@H](O)[C@@H](C)C(=O)O[C@H](C)[C@@H](C)C/C=C(C)/C(OC)=C\C(=O)N(C)C([C@@H](C)CC)C(=O)N(C)[C@@H](C(C)C)C(=O)N(C)[C@@H](COC)C(=O)N2CCC[C@H]2C(=O)N(C)[C@@H](C(C)C)C(=O)N2CCC[C@H]2C(=O)O1 (some centres undefined),x,4,-8,0,-3,8,x,x,x
O=C(CCn1cccn1)N1CCCC(Nc2ccc(F)c(F)c2)C1 (centres undefined),x,-3,5,0,4,3,x,x,x
Cc1cccc(C(=O)OCCN2CCOCC2)c1,7,2,-1,0,-1,-5,x,x,x
S=C(Nc1cc(Cl)ccc1Oc1ccccc1)N1CCN(c2ccccn2)CC1,x,-1,6,0,8,36*,-8,47*,-3
Cc1nc(-c2ccc([N+](=O)[O-])cc2)nc2[nH]ccc(=O)c12,x,-2,-32,-1,2,-2,x,x,x
Cc1ccc(-c2ccc(S(=O)(=O)N3CC(C)OC(C)C3)cc2)cc1 (centres undefined),-1,1,3,0,25,64*,-8,-2,-1
CCCCc1cc(=O)oc2cc(OCC(=O)NC(Cc3c[nH]c4ccc(O)cc34)C(=O)O)ccc12 (centres undefined),17,2,6,2,3,-4,x,x,x
Cc1ccc2c(CN3CCC(C)CC3)cc(=O)oc2c1C,x,4,4,-1,3,-10,x,x,x
Cn1c(=O)c2ncn(CC(=O)Nc3ccc4c5c(cccc35)CC4)c2n(C)c1=O,23,0,-1,0,15,52*,34,-12,19
COc1ccc(C(=O)N2CCOC2CNC(=O)C(=O)NCc2ccccn2)cc1 (centres undefined),x,0,1,1,-4,-1,x,x,x
C#CCOCCOCCOCCNc1nc(N2CCN(C(=O)CCCCCCCCCCNC(=O)[C@@H](CCC(=O)O)n3cc(CCCCCN)nn3)CC2)nc(N2CCN(C(=O)CCCCCCCCCCNC(=O)[C@H](CO)n3cc(CCCSC)nn3)CC2)n1,19,0,-29,1,4,8,x,x,x
Cn1c2ccccc2c2cc(C(=O)OCC(=O)N3CC(=O)Nc4ccccc43)sc21,-2,1,-132,1,28,65*,121*,-21,88*
CCN1CCN(C(=O)c2cc(COc3ccc(C(C)=O)cc3OC)on2)CC1,-5,-3,13,0,-7,-3,x,x,x
COc1ccccc1NC(=O)N(C)C[C@@H]1OCc2cn(nn2)CCCC(=O)N([C@H](C)CO)C[C@H]1C,x,-4,1,0,4,-9,x,x,x
